Source: PubChem BioAssay (The Scripps Research Institute Molecular Screening Center)
RORa inhibitor: RORA (human) inhibition; CHO-K1 Gal4-RORA LBD luciferase reporter, luminescence; inhibition, % at 10 µM; AID 561; hit rate 0.43% among 65,000;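 active = inhibition above the mean of all tested compounds plus 3 SD, cut at about 52% in these data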;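 note: 0% = RORA-transfected cells with DMSO and 100% = mock-transfected cells lacking RORA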
Target sequence (P35398 whole entry, looked up, the tested form may be a part): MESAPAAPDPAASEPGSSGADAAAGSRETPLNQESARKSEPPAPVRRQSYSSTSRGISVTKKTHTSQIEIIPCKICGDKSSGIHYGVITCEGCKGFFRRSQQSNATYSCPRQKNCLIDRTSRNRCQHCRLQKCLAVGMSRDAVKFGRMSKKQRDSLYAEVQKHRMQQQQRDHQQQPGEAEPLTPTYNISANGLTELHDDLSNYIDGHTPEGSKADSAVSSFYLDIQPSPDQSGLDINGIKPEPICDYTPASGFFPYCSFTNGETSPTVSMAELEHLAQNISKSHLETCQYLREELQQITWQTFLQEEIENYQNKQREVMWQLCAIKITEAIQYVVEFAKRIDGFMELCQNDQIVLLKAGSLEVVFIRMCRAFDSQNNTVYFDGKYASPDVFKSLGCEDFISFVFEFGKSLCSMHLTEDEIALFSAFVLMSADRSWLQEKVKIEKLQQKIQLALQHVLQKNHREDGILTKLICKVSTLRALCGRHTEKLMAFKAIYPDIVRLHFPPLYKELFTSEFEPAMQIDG
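Test system: CHO-K1 cells with Gal4-hRORA LBD fusion and pG5-luc reporter | Timing: 20 h compound treatment, 37 °C | Detection: Luminescence from basal luciferase reporter expression | Read-out basis: % inhibition of basal luciferase versus +RORA/-RORA DMSO controls | Repeats: One measurement per compound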
Starred values were filed as active, the others as inactive. Only a selection was taken, and hits are over-represented in it overall.

Results for CCCN1C=CC(=C2C(=O)c3ccccc3C2=O)C=C1 ?
RORa inhibitor: 91*

What do the screens show for `CC(C)(C)NC(=O)CSc1nnc(NC(=O)CCn2cnc3ccccc3c2=O)s1`?
RORa inhibitor: 9

Results for COc1cccc(C2C(C(=O)c3ccco3)=C(O)C(=O)N2CCCN2CCOCC2)c1OC (configuration not stated) ?
RORa inhibitor: 5

How did Cc1nc2ccc(NC(=O)Cc3cccs3)cc2s1 do in these assays?
RORa inhibitor: -53

What do the screens show for `Cc1cc(C)n(S(=O)(=O)c2ccc3ccccc3c2)n1`?
RORa inhibitor: 18

Results for O=C(c1cc2ccccc2o1)c1nc2c(n1O)CCCCC2 ?
RORa inhibitor: -56

How did CC1CCc2cc(F)cc3c(O)c(C(=O)Nc4cnccn4)c(=O)n1c23 (configuration not stated) do in these assays?
RORa inhibitor: 20

What do the screens show for `COc1ccc(NC(=O)c2cnc3ccccn3c2=O)cc1OC`?
RORa inhibitor: -53

Results for c1ccc(-c2cccc(-c3ccccn3)n2)nc1 ?
RORa inhibitor: 64*

How did CC(=O)c1c(C)[nH]c(C(=O)Nc2ccc(C)cn2)c1C do in these assays?
RORa inhibitor: 73*

How did Cc1cccc(-n2ncc3c(N(C)Cc4ccccc4)ncnc32)c1 do in these assays?
RORa inhibitor: -56

How did O=C(CSc1ncnc2c1cnn2-c1ccccc1Cl)N1CCN(C(=O)c2ccco2)CC1 do in these assays?
RORa inhibitor: 17

How did O=C(Nc1ccc(Cl)cn1)c1cccc(F)c1 do in these assays?
RORa inhibitor: -105

How did O=C(CC1C(=O)NCCN1C(=O)Nc1ccccc1)Nc1cccc(C(F)(F)F)c1 (configuration not stated) do in these assays?
RORa inhibitor: -10

Results for Cc1ccc(-c2cc3c(nn2)-c2ccccc2C3=O)cc1 ?
RORa inhibitor: 83*

What do the screens show for `CC(C)(C)c1ccc(OCc2nc(-c3ccccn3)no2)c(Br)c1`?
RORa inhibitor: -67

How did CCOC(=O)C1CCCN(C(=O)C2CCN(S(=O)(=O)c3cnc[nH]3)CC2)C1 (configuration not stated) do in these assays?
RORa inhibitor: 10

What do the screens show for `CCc1ccc(NC(=O)CSc2nnc(Cc3cccn3C)n2-c2ccc(F)cc2)cc1`?
RORa inhibitor: 7

Results for O=C(CN(Cc1ccco1)C(=O)CNS(=O)(=O)c1ccc(Cl)cc1)NCc1ccc(F)cc1 ?
RORa inhibitor: 8

How did COc1ccc(NC(=O)c2cc3ccccc3o2)cc1 do in these assays?
RORa inhibitor: -53

What do the screens show for `Cc1ccc(S(=O)(=O)NCc2ccncc2)cc1`?
RORa inhibitor: 56*

Results for O=C(CSc1nnc(COc2cccc3cccnc23)o1)N1CCc2ccccc21 ?
RORa inhibitor: 59*

How did Cc1ccc(C)c(-c2nc3cc(N)ccc3o2)c1 do in these assays?
RORa inhibitor: 13

Results for Cc1ccc2c(c1)nnn2C1CCN(S(=O)(=O)c2ccc(C(=O)N3C(C)CCCC3C)cc2)CC1 (configuration not stated) ?
RORa inhibitor: 63*

How did COc1ccc(CNC(=O)CSc2nnnn2Cc2ccccc2)cc1 do in these assays?
RORa inhibitor: -32

Results for CC(=O)Cc1nsc(Nc2ccc3c(c2)OCCO3)n1 ?
RORa inhibitor: -122

How did CC(=O)NC(CCS(C)(=O)=O)C(=O)Nc1cccc2ccccc12 (configuration not stated) do in these assays?
RORa inhibitor: -10

How did O=C(O)CCCCCN1C(=O)CSC1=S do in these assays?
RORa inhibitor: 59*

Results for C=CCOc1nc2c(c(=O)n(C)c(=O)n2C)n1Cc1ccc(Cl)cc1 ?
RORa inhibitor: 58*

Results for CCN1CCN(C(=O)C2c3cc(OC)c(OC)cc3C(=O)N(C)C2c2ccc(SC)cc2)CC1 (configuration not stated) ?
RORa inhibitor: 5

What do the screens show for `Cc1cc(N)c(NC2=CC(=O)CC(C)(C)C2)cc1C`?
RORa inhibitor: -70

What do the screens show for `CCC(=O)Nc1c(OC(=O)CC)ccc2c(C)cc(=O)oc12`?
RORa inhibitor: -3

How did CC1=CC(=C2C(=O)c3ccccc3C2=O)C=C(C)O1 do in these assays?
RORa inhibitor: -57

What do the screens show for `Cn1nnc(NC(=O)CSc2nnnn2-c2ccc(F)cc2)n1`?
RORa inhibitor: 17

What do the screens show for `CCOc1ccc(-c2nnc(SCC(=O)N3CCN(c4ccccc4)CC3)o2)cc1`?
RORa inhibitor: -8

Results for Cc1ccccc1C(=O)Nc1ccc(Br)cn1 ?
RORa inhibitor: -67

How did CC(=O)c1ccc(N2CCN(c3ccc(C(F)(F)F)cn3)CC2)cc1 do in these assays?
RORa inhibitor: 54*

Results for COc1cccc(NC(=O)c2nnn(Cc3ccc(Br)cc3F)c2N)c1 ?
RORa inhibitor: -58

How did Cc1cc(C)n(-c2nc(C)nc(N)n2)n1 do in these assays?
RORa inhibitor: -24

Results for Cc1ccc(-c2nsc3c(N4CCC(C(N)=O)CC4)ncnc23)cc1 ?
RORa inhibitor: 57*

What do the screens show for `CC(=O)NS(=O)(=O)c1ccc(NC(=O)CCC2CCCC2)cc1`?
RORa inhibitor: 15

How did Cn1c(=O)[nH]c(=O)c2c1nc(Sc1nc3ccccc3s1)n2Cc1ccccc1 do in these assays?
RORa inhibitor: -4

How did COC(=O)c1c(NC(=O)CC2SCC(C(=O)OC)NC2=O)sc2c1CCCC2 (configuration not stated) do in these assays?
RORa inhibitor: -52

Results for CCOC(=O)N1CCC(N2Cc3cccc(C(=O)N4CC(C)CC(C)C4)c3C2=O)CC1 (configuration not stated) ?
RORa inhibitor: 12

How did CCC(C)[C@H](N)c1nnc(SCc2cccc(F)c2)o1 (some centres not stated) do in these assays?
RORa inhibitor: -12

What do the screens show for `COc1nc(-c2ccccc2)cc(-c2ccc(OC)c(OC)c2)n1`?
RORa inhibitor: -13

How did COc1nc(N(C#N)CC(N)=O)nc(N2CCCC2)n1 do in these assays?
RORa inhibitor: 0

Results for CCN(CC)C(=O)N1CCC(NC(=O)c2ccccc2)CC1 ?
RORa inhibitor: -3

What do the screens show for `O=C(Nc1nc(-c2ccccn2)cs1)c1ccc(Cl)s1`?
RORa inhibitor: 65*

Results for c1ccc(-n2nc3c(ccc4cnnc43)[nH]2)cc1 ?
RORa inhibitor: -55

Results for O=C(NCCCn1ccnc1)c1csc2ccccc12 ?
RORa inhibitor: 4

How did Cc1noc(C)c1C(=O)OCC(=O)c1cc(C)n(Cc2ccccc2Cl)c1C do in these assays?
RORa inhibitor: -49

Results for COc1ccc2oc(=O)c(C(=O)N3CCc4ccccc43)cc2c1 ?
RORa inhibitor: 11

How did Nc1c(Br)cc2oc(-c3ccccc3)nc2c1Br do in these assays?
RORa inhibitor: -52

What do the screens show for `NC(=O)C1(N2CCCCC2)CCN(C(=O)Nc2ccccc2C(F)(F)F)CC1`?
RORa inhibitor: -1

How did CC1(C)CC(=O)c2cnc(NC(=O)c3ccco3)nc2C1 do in these assays?
RORa inhibitor: -2

Results for CC1CCN(C(=O)CN2C(=O)C(C)(C)Oc3ccc(C(=O)NC4CCCC4)cc32)CC1 ?
RORa inhibitor: -10

How did Cc1c(C(=O)N2CCOCC2)sc2nc(-c3ccccc3)cn12 do in these assays?
RORa inhibitor: -58

How did CC(=O)OCC(OC(C)=O)C(OC(C)=O)C(OC(C)=O)C(=O)Nc1ccc(C)cc1 (configuration not stated) do in these assays?
RORa inhibitor: 3

How did CC(=O)OC(C(=O)Nc1ccccc1)C(C)S(=O)(=O)c1ccccc1 (configuration not stated) do in these assays?
RORa inhibitor: 20

What do the screens show for `CCCCNC(=O)c1cc2c(=O)n3cccc(C)c3nc2n(Cc2ccncc2)c1=N`?
RORa inhibitor: 20
